# In ChEMBL document CHEMBL5390255, “Expanding the squaramide library as mycobacterial ATP synthase inhibitors: Innovative synthetic pathway and biological evaluation” (Bioorg Med Chem, 2023):
# Activity calls are given as the source filed them. No cut-off for these calls is given here.
# How the values were obtained:
# Format in all cases: functional
# [1] = test system: Mycobacterium tuberculosis; test: Induction of drug resistance in Mycobacterium tuberculosis H37Ra at 10 to 16 fold MIC; conditions: time 4-5 weeks
# Method in brief: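 Exponential-phase H37Ra, about 10⁷ bacteria, plated on 7H11 agar with compound at 10x and 16x MIC. Incubated 4–5 weeks at 37 °C. Frequency calculated as mutant colonies divided by total cells plated. Clones confirmed by PCR and Sanger sequencing of atp genes and rv0678.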
# [2] = test system: Mycobacterium tuberculosis; test: Antibacterial activity against Bedaquiline- sensitive Mycobacterium tuberculosis H37Ra harboring atpB.K179N_02 mutant incubated for 7 days by resazurin staining based microtiter assay; conditions: time 7 day
# Method in brief: (§1)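 Resazurin microtiter assay on H37Ra atpB K179N mutants and wild type, using exponential cultures diluted to OD 0.02. 3-fold serial dilution from 10 µM (0.002–10 µM), in triplicate. After 7 days, 0.02% resazurin added for 24 h, then fluorescence read (ex 530/em 590 nm). MIC taken from four-parameter variable-slope nonlinear regression.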
# [3] = test system: Mycobacterium tuberculosis; test: Antibacterial activity against Bedaquiline- sensitive Mycobacterium tuberculosis H37Ra harboring atpB.K179N_01 mutant incubated for 7 days by resazurin staining based microtiter assay; conditions: time 7 day; method in brief: as §1
Structure (SMILES),Activity [1],MIC [2] [µM],MIC [3] [µM]
O=c1c(NCc2ccccn2)c(-c2ccc(N3CCCCC3)cc2)c1=O,Active,,
COc1nc2ccc(Br)cc2cc1[C@@H](c1ccccc1)[C@@](O)(CCN(C)C)c1cccc2ccccc12 [BEDAQUILINE],,0.12,0.11
COc1ccc(-c2c(NCc3ccccn3)c(=O)c2=O)cc1,Active,,
